Results as given in ChEMBL document CHEMBL5649168, “Discovery of a selective catalytic p300/CBP inhibitor that targets lineage-specific tumours” (Nature, 2017).
pEC50, pIC50: −log10 of the molar value. Active and inactive are the calls of the source. The calls are words filed in the database; no cut-off is given here.

Experiments:
[1] = target: BDNF/NT-3 growth factors receptor (Homo sapiens, UniProt Q16620); assay: Inhibition of TrkB (unknown origin)
[2] = AUC in CB17 SCID mouse xenografted with LuCaP-77 CR cell at 200 mg/kg, ip administered for 7 days; assay type: ADME, organism-based; details: in vivo, time 7 day
[3] = system: NCI-H2081; assay: Antiproliferative activity against human NCI-H2081 cells assessed as inhibition of cell viability incubated for 3 to 5 days by Celltiter-Glo luminescent assay; assay type: functional, cell-based
[4] = system: NCI-H1373; assay: Antiproliferative activity against human NCI-H1373 cells assessed as inhibition of cell viability incubated for 3 to 5 days by Celltiter-Glo luminescent assay; assay type: functional, cell-based
[5] = in vivo; details: CB17 SCID, mouse, brain/plasma, po, 500 mg/kg
[6] = system: NCI-H1693; assay: Antiproliferative activity against human NCI-H1693 cells assessed as inhibition of cell viability incubated for 3 to 5 days by Celltiter-Glo luminescent assay; assay type: functional, cell-based
[7] = system: HCC1143; assay: Antiproliferative activity against human HCC1143 cells assessed as inhibition of cell viability incubated for 3 to 5 days by Celltiter-Glo luminescent assay; assay type: functional, cell-based
[8] = target: Aurora kinase B (Homo sapiens, UniProt Q96GD4); assay: Inhibition of Aurora1 (unknown origin)
[9] = system: MDA-MB-436; assay: Antiproliferative activity against human MDA-MB-436 cells assessed as inhibition of cell viability incubated for 3 to 5 days by Celltiter-Glo luminescent assay; assay type: functional, cell-based
[10] = system: OCI-AML-5; assay: Antiproliferative activity against human OCI-AML5 cells assessed as inhibition of cell viability incubated for 3 to 5 days by Celltiter-Glo luminescent assay; assay type: functional, cell-based
[11] = system: HT; assay: Antiproliferative activity against human HT cells assessed as inhibition of cell viability incubated for 3 to 5 days by Celltiter-Glo luminescent assay; assay type: functional, cell-based
[12] = system: DU-145; assay: Antiproliferative activity against human DU-145 cells assessed as inhibition of cell viability incubated for 3 to 5 days by Celltiter-Glo luminescent assay; assay type: functional, cell-based
[13] = system: SU-DHL-6; assay: Antiproliferative activity against human SU-DHL-6 cells assessed as inhibition of cell viability incubated for 3 to 5 days by Celltiter-Glo luminescent assay; assay type: functional, cell-based
[14] = system: VCaP; assay: Antiproliferative activity against human VCaP cells assessed as inhibition of cell viability incubated for 3 to 5 days by Celltiter-Glo luminescent assay; assay type: functional, cell-based
[15] = Anti-tumor activity against human LuCaP-77 CR cell xenografted in SCID mouse assessed as tumor growth inhibition administered for 21 days relative to control; assay type: functional; details: time 21 day
[16] = system: Pfeiffer; assay: Antiproliferative activity against human Pfeiffer cells assessed as inhibition of cell viability incubated for 3 to 5 days by Celltiter-Glo luminescent assay; assay type: functional, cell-based
[17] = system: NCI-H1417; assay: Antiproliferative activity against human NCI-H1417 cells assessed as inhibition of cell viability incubated for 3 to 5 days by Celltiter-Glo luminescent assay; assay type: functional, cell-based
[18] = system: U2932; assay: Antiproliferative activity against human U2932 cells assessed as inhibition of cell viability incubated for 3 to 5 days by Celltiter-Glo luminescent assay; assay type: functional, cell-based
[19] = target: Tyrosine-protein kinase Lck (Homo sapiens, UniProt P06239); assay: Inhibition of Lck (unknown origin)
[20] = target: ALK tyrosine kinase receptor (Homo sapiens, UniProt Q9UM73); assay: Inhibition of ALK (unknown origin)
[21] = system: NCI-H209; assay: Antiproliferative activity against human NCI-H209 cells assessed as inhibition of cell viability incubated for 3 to 5 days by Celltiter-Glo luminescent assay; assay type: functional, cell-based
[22] = target: Mitogen-activated protein kinase kinase kinase kinase 2 (Homo sapiens, UniProt Q12851); assay: Inhibition of MAP4K2 (unknown origin)
[23] = target: T1, CREB-binding protein/Histone acetyltransferase p300 (Homo sapiens, UniProt Q09472+Q92793); assay: Inhibition of p300/CBP in human 22Rv1 cells assessed as reduction in H3K18Ac level incubated for 1 hr by Hoechst 33342 staining based high content microscopy analysis; assay type: cell-based
In short: (§1)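 Cells received an 8-point half-log dilution series from 10 µM. They were then fixed in 10% formaldehyde (10 min, RT), permeabilised with 0.1% Triton X-100 and blocked with 1% BSA for 1 h. Primary antibodies were applied overnight at 4 °C, followed by Alexa488 anti-rabbit, Alexa555 anti-mouse and Hoechst 33342 for 1 h. Fifteen fields per well were imaged and average mean intensity taken. EC50 came from a sigmoidal fit.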

[24] = target: Vascular endothelial growth factor receptor 1 (Homo sapiens, UniProt P17948); assay: Inhibition of Flt1 (unknown origin)
[25] = system: MDA-MB-468; assay: Antiproliferative activity against human MDA-MB-468 cells assessed as inhibition of cell viability incubated for 3 to 5 days by Celltiter-Glo luminescent assay; assay type: functional, cell-based
[26] = system: NCI-H510A; assay: Antiproliferative activity against human NCI-H510A cells assessed as inhibition of cell viability incubated for 3 to 5 days by Celltiter-Glo luminescent assay; assay type: functional, cell-based
[27] = target: T1, CREB-binding protein/Histone acetyltransferase p300; assay: Inhibition of p300/CBP in human 22Rv1 cells assessed as reduction in H3K27Ac level incubated for 24 hrs by Hoechst 33342 staining based high content microscopy analysis; assay type: cell-based; in short: as §1
[28] = target: Glycogen synthase kinase-3 beta (Homo sapiens, UniProt P49841); assay: Inhibition of Gsk3beta (unknown origin)
[29] = system: U-937; assay: Antiproliferative activity against human U937 cells assessed as inhibition of cell viability incubated for 3 to 5 days by Celltiter-Glo luminescent assay; assay type: functional, cell-based
[30] = target: Platelet-derived growth factor receptor beta (Homo sapiens, UniProt P09619); assay: Inhibition of PDGFRbeta (unknown origin)
[31] = target: T1, CREB-binding protein/Histone acetyltransferase p300; assay: Inhibition of p300/CBP in human 22Rv1 cells assessed as reduction in H3K18Ac level incubated for 24 hrs by Hoechst 33342 staining based high content microscopy analysis; assay type: cell-based; in short: as §1
[32] = target: Serine/threonine-protein kinase B-raf (Homo sapiens, UniProt P15056); assay: Inhibition of B-Raf (unknown origin)
[33] = target: Calcium/calmodulin-dependent protein kinase kinase 2 (Homo sapiens, UniProt Q96RR4); assay: Inhibition of CAMKK2 (unknown origin)
[34] = Inhibition of CDK8/Cyclin C (unknown origin); set-up: species or system Homo sapiens
[35] = system: Rec1; assay: Antiproliferative activity against human REC1 cells assessed as inhibition of cell viability incubated for 3 to 5 days by Celltiter-Glo luminescent assay; assay type: functional, cell-based
[36] = system: SET-2; assay: Antiproliferative activity against human SET2 cells assessed as inhibition of cell viability incubated for 3 to 5 days by Celltiter-Glo luminescent assay; assay type: functional, cell-based
[37] = target: Mitogen-activated protein kinase kinase kinase kinase 4 (Homo sapiens, UniProt O95819); assay: Inhibition of MAP4K4 (unknown origin)
[38] = system: LuCaP-77 CR cell; details: Homo sapiens, dose 100.0 mg/kg, time 7.0 day
[39] = system: CA46; assay: Antiproliferative activity against human CA46 cells assessed as inhibition of cell viability incubated for 3 to 5 days by Celltiter-Glo luminescent assay; assay type: functional, cell-based

T1 sequence (Q09472 whole entry, looked up): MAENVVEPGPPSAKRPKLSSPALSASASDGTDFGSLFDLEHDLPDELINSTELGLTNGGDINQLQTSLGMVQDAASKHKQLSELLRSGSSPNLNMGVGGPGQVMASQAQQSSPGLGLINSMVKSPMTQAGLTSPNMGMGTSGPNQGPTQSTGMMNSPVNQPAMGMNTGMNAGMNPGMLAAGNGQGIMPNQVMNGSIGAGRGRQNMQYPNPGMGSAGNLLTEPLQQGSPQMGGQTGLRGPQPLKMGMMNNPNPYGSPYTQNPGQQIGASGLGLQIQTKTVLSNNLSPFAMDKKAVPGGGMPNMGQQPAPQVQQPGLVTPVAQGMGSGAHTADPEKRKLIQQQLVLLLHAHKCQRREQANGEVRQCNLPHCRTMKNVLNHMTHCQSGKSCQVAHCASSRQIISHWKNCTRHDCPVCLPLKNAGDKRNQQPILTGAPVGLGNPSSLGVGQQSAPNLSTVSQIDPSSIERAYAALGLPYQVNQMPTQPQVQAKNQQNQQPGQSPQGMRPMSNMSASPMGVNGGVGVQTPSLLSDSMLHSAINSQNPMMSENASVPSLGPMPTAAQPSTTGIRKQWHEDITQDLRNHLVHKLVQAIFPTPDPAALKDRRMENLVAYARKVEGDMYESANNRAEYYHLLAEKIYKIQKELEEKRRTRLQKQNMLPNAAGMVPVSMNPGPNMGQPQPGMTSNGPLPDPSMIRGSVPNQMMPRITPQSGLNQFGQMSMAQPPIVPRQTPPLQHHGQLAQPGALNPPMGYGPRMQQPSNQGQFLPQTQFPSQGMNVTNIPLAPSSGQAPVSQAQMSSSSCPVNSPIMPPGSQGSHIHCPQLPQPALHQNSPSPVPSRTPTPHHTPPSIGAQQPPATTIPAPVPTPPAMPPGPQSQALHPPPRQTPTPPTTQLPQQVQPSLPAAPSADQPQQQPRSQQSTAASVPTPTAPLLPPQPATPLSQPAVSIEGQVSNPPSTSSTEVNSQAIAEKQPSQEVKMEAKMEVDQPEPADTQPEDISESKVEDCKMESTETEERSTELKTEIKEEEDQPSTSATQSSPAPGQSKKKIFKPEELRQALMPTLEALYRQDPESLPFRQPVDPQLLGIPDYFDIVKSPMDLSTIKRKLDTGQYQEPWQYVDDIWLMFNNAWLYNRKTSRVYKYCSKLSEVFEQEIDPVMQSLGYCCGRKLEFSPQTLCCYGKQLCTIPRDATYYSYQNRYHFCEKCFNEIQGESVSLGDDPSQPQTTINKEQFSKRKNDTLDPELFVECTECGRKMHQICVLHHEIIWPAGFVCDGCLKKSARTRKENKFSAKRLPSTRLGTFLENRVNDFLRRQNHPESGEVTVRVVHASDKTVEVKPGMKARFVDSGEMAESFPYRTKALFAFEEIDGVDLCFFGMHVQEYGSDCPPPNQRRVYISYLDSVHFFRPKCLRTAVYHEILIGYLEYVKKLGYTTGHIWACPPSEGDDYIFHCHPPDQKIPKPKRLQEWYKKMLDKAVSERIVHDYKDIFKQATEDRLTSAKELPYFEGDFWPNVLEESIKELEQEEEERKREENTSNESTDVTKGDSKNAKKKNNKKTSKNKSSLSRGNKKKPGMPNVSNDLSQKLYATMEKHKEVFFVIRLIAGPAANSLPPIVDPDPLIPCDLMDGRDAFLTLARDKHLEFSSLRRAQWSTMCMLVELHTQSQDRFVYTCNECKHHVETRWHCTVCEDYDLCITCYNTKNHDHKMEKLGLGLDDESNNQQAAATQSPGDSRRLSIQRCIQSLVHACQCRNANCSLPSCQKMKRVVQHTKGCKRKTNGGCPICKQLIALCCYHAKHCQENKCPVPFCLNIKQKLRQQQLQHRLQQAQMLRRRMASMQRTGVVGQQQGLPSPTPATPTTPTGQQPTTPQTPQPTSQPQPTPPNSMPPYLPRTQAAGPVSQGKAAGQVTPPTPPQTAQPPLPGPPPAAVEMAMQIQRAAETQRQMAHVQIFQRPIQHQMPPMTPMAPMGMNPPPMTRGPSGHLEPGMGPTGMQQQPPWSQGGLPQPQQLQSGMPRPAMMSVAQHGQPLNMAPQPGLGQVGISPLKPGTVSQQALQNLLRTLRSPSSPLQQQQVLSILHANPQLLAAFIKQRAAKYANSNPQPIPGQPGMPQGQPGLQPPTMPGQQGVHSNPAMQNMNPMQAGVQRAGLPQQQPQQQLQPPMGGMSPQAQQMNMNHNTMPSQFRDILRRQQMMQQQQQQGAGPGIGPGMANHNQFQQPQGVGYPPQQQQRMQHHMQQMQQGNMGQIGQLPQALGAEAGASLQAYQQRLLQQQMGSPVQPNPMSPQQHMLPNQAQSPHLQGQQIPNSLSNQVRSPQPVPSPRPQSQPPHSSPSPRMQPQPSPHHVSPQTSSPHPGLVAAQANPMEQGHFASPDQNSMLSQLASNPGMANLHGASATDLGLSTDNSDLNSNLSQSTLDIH
T1 sequence (Q92793 whole entry, looked up): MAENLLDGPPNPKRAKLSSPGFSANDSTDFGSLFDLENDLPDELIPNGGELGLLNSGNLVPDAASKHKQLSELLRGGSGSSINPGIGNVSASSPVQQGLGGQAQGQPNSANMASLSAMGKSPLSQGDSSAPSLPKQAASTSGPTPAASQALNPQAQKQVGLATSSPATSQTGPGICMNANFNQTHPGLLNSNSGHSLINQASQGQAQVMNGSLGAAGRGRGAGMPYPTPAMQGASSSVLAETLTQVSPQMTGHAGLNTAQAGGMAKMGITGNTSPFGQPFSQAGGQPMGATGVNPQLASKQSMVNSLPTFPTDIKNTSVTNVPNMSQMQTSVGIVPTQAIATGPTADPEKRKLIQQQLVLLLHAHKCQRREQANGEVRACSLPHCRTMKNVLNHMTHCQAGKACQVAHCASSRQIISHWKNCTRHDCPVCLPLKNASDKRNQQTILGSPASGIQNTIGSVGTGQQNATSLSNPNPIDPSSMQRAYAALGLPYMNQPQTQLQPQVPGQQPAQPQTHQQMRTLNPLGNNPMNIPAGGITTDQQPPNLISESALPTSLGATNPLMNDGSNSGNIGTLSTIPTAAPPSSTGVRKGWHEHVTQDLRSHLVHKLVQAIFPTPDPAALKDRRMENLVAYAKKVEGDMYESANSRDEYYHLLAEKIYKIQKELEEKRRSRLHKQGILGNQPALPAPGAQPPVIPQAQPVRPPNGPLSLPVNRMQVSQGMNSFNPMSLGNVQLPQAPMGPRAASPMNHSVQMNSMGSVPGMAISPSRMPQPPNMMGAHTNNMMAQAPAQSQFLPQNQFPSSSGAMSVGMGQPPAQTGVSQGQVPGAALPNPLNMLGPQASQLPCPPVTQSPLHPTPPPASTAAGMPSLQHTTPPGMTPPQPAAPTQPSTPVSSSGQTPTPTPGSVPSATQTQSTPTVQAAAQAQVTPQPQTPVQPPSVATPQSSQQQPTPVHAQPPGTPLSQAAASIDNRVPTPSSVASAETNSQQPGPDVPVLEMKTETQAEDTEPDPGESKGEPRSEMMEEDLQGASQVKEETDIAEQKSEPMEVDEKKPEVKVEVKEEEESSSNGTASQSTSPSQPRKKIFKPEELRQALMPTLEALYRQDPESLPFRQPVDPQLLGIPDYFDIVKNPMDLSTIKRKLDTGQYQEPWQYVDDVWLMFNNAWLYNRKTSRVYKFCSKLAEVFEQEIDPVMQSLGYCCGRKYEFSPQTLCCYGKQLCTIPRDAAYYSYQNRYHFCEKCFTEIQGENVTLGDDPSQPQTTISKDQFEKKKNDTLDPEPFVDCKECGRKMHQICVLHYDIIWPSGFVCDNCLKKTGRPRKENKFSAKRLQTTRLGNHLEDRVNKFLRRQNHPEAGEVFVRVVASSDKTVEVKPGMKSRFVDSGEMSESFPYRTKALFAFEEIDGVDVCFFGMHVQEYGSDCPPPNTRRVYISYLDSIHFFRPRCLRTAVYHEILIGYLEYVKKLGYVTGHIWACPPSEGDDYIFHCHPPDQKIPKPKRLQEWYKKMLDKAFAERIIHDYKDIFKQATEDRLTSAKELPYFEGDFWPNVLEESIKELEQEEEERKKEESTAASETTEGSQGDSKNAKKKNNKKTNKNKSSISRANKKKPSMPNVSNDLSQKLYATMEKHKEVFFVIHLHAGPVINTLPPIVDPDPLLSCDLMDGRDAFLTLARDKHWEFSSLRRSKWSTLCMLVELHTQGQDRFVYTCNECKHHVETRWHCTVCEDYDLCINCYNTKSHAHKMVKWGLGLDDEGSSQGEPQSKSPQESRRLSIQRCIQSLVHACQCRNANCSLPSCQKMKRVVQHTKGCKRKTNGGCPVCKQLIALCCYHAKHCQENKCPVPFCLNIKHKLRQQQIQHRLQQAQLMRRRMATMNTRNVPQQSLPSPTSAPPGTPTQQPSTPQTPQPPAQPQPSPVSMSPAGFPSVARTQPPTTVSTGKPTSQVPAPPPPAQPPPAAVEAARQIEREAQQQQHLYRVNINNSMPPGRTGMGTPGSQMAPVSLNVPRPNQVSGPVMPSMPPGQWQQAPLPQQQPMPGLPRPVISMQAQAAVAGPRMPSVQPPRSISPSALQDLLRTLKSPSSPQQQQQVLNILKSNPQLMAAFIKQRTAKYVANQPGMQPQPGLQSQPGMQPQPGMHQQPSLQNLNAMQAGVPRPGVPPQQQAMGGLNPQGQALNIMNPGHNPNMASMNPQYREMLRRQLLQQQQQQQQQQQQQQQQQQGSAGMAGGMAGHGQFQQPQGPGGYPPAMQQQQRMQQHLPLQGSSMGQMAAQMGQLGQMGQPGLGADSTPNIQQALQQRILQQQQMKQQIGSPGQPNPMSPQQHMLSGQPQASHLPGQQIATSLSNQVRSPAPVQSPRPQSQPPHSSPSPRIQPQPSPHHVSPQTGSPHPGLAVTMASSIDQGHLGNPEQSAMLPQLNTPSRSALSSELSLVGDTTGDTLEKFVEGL

Q: Which results are given for `CNC(=O)Nc1ccc2c(c1)CC[C@@]21OC(=O)N(CC(=O)N(Cc2ccc(F)cc2)[C@@H](C)C(F)(F)F)C1=O` [A-485]?
A: pIC50 [1]: < 5.00; AUC at 168 h [2]: 2950 µg·h/mL; pEC50 [3]: < 5.00; pEC50 [4]: 5.63; Kp at 24 h [5]: 0.03; pEC50 [6]: 5.63; pEC50 [7]: < 5.00; pIC50 [8]: < 5.00; pEC50 [9]: < 5.00; pEC50 [10]: 5.31; pEC50 [11]: < 5.00; pEC50 [12]: < 5.00; pEC50 [13]: 6.12; pEC50 [14]: 7.40; TGI [15]: 54%; pEC50 [16]: 6.07; pEC50 [17]: < 5.00; pEC50 [18]: 5.61; pIC50 [19]: < 5.00; pIC50 [20]: < 5.00; pEC50 [21]: 6.40; pIC50 [22]: < 5.00; INH [23]: 2.39 µM; pIC50 [24]: < 5.00; pEC50 [25]: 6.42; pEC50 [26]: < 5.00; INH [27]: 0.47 µM; pIC50 [28]: < 5.00; pEC50 [29]: < 5.00; pIC50 [30]: < 5.00; INH [31]: 3.79 µM; pIC50 [32]: < 5.00; pIC50 [33]: < 5.00; pIC50 [34]: < 5.00; pEC50 [35]: < 5.00; pEC50 [36]: 5.70; pIC50 [37]: < 5.00; inhibition [38]: inactive; pEC50 [39]: 6.32
